Reference: publication PMC4975651 (Molecular cell, 2016)

How the values were obtained:
[1] = target: T1, ZMYND8-PHD/Bromo/PWWP (ZMYND8-PBP) (Homo sapiens, UniProt Q9ULU4); assay: Isothermal titration calorimetry; assay type: binding; conditions: ITC
T1 sequence (Q9ULU4 93-426 isoform Q9ULU4-10): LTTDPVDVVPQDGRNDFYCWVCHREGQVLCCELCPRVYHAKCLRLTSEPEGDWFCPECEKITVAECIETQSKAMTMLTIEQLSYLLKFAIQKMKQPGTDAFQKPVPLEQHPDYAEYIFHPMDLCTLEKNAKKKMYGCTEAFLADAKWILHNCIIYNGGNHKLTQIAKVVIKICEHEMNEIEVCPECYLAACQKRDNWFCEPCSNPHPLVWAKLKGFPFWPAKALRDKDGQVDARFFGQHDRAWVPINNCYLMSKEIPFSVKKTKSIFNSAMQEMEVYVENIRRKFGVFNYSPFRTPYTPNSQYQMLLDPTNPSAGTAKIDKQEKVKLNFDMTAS
In short: (§1)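 ZMYND8 PHD/Bromo/PWWP region, with its point and deletion mutants, was cloned into a bacterial GST-fusion expression vector and expressed as recombinant protein. Binding to histone H3 peptides was measured by isothermal titration calorimetry, and KD was taken from the titration.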

[2] = target: T2, ZMYND8-PHD/Bromo (ZMYND8-PB) (Homo sapiens, UniProt Q9ULU4); assay: Isothermal titration calorimetry; assay type: binding; conditions: ITC
T2 sequence (Q9ULU4 75-268 limits assumed): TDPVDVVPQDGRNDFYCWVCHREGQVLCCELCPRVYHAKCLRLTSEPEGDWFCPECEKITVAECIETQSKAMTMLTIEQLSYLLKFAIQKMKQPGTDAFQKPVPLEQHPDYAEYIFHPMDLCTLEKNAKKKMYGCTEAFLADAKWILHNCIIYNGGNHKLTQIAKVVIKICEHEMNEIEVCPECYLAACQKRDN
In short: as §1

[3] = tested on: GST-tagged ZMYND8-PB (ZMYND8-PHD/Bromo); assay: Peptide pull-down assay, GST-tagged ZMYND8-PB; assay type: binding, human; conditions: biotinylated peptides
In short: (§2)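 Biotinylated histone peptides were used to pull down GST-tagged ZMYND8 fragments expressed in bacteria from a GST-fusion vector. These fragments were PHD/Bromo, PHD/Bromo/PWWP, or deletion mutants of PHD/Bromo. The deletion mutants were tested against the H3 (1-21) peptide.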

[4] = tested on: ZMYND8-PBP, alanine mutation of D99; assay: ITC, ZMYND8-PBP alanine mutant of D99; assay type: binding, human; conditions: H3K4me0 (1-25aa)
In short: as §1

[5] = tested on: ZMYND8-PBP, F109D; assay: ITC, ZMYND8-PBP F109D; assay type: binding, human; conditions: H3K4me0 (1-25aa), relative to ZMYND8-PBP
In short: as §1

[6] = tested on: ZMYND8-PBP, D108A; assay: ITC, ZMYND8-PBP alanine mutant of D108; assay type: binding, human; conditions: H3K4me0 (1-25aa)
In short: as §1

[7] = tested on: N-terminal truncated version of ZMYND8-PBP (residue 103-426); assay: ITC, N-terminal truncated ZMYND8-PBP; assay type: binding, human; conditions: H3K4me0 (1-25aa)
In short: as §1

[8] = tested on: ZMYND8-PHD; assay: Peptide pull-down assay, ZMYND8-PHD alone; assay type: binding, human; conditions: H3 (1-21) peptide
In short: as §2

[9] = tested on: ZMYND8-PBP, alanine mutation of D96; assay: ITC, ZMYND8-PBP alanine mutant of D96; assay type: binding, human; conditions: H3K4me0 (1-25aa)
In short: as §1

[10] = tested on: ZMYND8-PBP, alanine mutation of D104; assay: ITC, ZMYND8-PBP alanine mutant of D104; assay type: binding, human; conditions: H3K4me0 (1-25aa)
In short: as §1

[11] = tested on: ZMYND8-PBP, alanine mutation of E124; assay: ITC, ZMYND8-PBP alanine mutant of E124; assay type: binding, human; conditions: H3K4me0 (1-25aa)
In short: as §1

H3K4me0: unmethylated H3K4 (H3 [1-21aa]; referred to as "H3K4me0")
Kd [1]: ~7.2 µM | Kd [2]: ~15 µM | interaction with ZMYND8-PB (pull-down), 300 mM NaCl wash [3]: interacted | H3K4me0-binding activity of mutant [4]: significant losses | enhancement of PBP's binding activity by F109D [5]: ~ 11 fold | H3K4me0-binding activity of mutant [6]: significant losses | H3K4me0-binding activity of truncated ZMYND8-PBP [7]: significant losses | interaction with ZMYND8-PHD alone (pull-down) [8]: did not interact | H3K4me0-binding activity of mutant [9]: significant losses | H3K4me0-binding activity of mutant [10]: significant losses | H3K4me0-binding activity of mutant [11]: significant losses
